Measurements published in ChEMBL document CHEMBL2331117 (J Med Chem, 2013).
Calls of active or inactive are those of the source. The calls are words filed in the database; no cut-off is given here.

Tests used:
[1] = target: T1, Cytochrome P450 2C8 (Homo sapiens, UniProt P10632); experiment: Inhibition of CYP2C8 (unknown origin); type: ADME
T1 sequence (P10632 whole entry): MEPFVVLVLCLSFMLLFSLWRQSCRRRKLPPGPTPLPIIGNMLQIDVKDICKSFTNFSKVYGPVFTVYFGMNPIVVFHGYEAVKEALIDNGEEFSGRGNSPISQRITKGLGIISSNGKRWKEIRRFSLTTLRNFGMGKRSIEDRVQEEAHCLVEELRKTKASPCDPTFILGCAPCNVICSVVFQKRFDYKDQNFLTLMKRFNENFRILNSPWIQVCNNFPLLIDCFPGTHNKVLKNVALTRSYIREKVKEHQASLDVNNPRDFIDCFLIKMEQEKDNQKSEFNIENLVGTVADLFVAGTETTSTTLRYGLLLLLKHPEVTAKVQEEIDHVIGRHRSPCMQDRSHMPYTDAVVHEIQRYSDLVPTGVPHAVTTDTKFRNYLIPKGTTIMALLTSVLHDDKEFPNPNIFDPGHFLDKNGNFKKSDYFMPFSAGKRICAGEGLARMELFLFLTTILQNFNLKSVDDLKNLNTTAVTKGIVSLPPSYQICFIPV

[2] = test system: Mus musculus; experiment: In vivo inhibition of mTORC2-mediated phosphorylation of AKT at serine 473 in human PC3 cells xenografted into athymic nude mouse at 100 mg/kg, po after 8 hrs by Western blotting analysis relative to control; type: functional; details: PC-3, 8 h
Procedure, shortened: (§1)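 PC-3 cells grown in DMEM with 20% FBS were implanted subcutaneously at 3 × 10^6 cells in ice-cold HBSS into the hindflank of 5−8 week old male nude mice. At tumor size 200−500 mg, mice received a single oral dose of 100 mg/kg. Plasma and tumors were collected at 1, 4, 8, 16, 24 and 32 h. Tumor lysates from each group (n = 5) were pooled. Phospho-proteins were quantified by Western blot and normalized to α-tubulin.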

[3] = test system: Mus musculus; experiment: In vivo inhibition of mTORC1-mediated phosphorylation of pS6 at (serine 240/244) in human PC3 cells xenografted into athymic nude mouse at 100 mg/kg, po after 24 hrs by Western blotting analysis relative to control; type: functional; details: PC-3, 24 h; procedure, shortened: as §1
[4] = test system: Mus musculus; experiment: In vivo inhibition of mTORC1-mediated phosphorylation of 4EBP1 at ([…]) in human MCF7 cells xenografted into athymic nude mouse at 100 mg/kg, po after 4 hrs by Western blotting analysis relative to control; type: functional; details: MCF7, 4 h
Procedure, shortened: (§2)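 MCF-7 cells (DMEM, 10% FBS) were implanted subcutaneously at 5 × 10^6 cells in 50% cold HBSS/50% growth-factor-reduced matrigel into the hindflank of 5−8 week old female nude mice. At tumor size 40−150 mg, mice received a single oral dose of 100 mg/kg. Tumor lysates were pooled per group. Phospho-AKT (S473, T308), p70S6K (T389), S6 (S240/244) and 4E-BP1 (T37/46) were measured by Western blot normalized to α-tubulin.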

[5] = test system: Mus musculus; experiment: In vivo inhibition of mTORC2-mediated phosphorylation of AKT at serine 473 in human MCF7 cells xenografted into athymic nude mouse at 100 mg/kg, po after 1 hr by Western blotting analysis relative to control; type: functional; details: MCF7, 1 h; procedure, shortened: as §2
[6] = test system: Mus musculus; experiment: Toxicity in athymic nude mouse assessed as body weight loss at 100 mg/kg, po relative to control; type: organism-based; design: dose 100 mg/kg, route oral; details: in vivo
[7] = AUC (0 to infinity) in cynomolgus monkey at 3 mg/kg, po; type: ADME, organism-based, Macaca fascicularis; design: dose 3 mg/kg, route oral, time infinity; details: plasma
Procedure, shortened: (§3)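 Single-dose PK: female athymic nude mice (10 mg/kg), female CD rats and male beagle dogs (3 mg/kg), male cynomolgus monkeys (3 mg/kg), given iv and by oral gavage. Solution in EPW (5% ethanol/45% PEG400/water), with 1:2 HCl (m/m) for mouse, rat and dog and 1:1.5 HCl (m/m) for monkey. Plasma levels followed over 24 h.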

[8] = Plasma concentration in athymic mouse plasma xenografted with human PC3 cells at 100 mg/kg, po after 8 hrs; type: ADME, organism-based, PC-3; design: dose 100 mg/kg, route oral
[9] = target: Cytochrome P450 2D6 (Homo sapiens, UniProt P10635); experiment: Inhibition of CYP2D6 (unknown origin); type: ADME
Chain of Cytochrome P450 2D6 (P10635 whole entry): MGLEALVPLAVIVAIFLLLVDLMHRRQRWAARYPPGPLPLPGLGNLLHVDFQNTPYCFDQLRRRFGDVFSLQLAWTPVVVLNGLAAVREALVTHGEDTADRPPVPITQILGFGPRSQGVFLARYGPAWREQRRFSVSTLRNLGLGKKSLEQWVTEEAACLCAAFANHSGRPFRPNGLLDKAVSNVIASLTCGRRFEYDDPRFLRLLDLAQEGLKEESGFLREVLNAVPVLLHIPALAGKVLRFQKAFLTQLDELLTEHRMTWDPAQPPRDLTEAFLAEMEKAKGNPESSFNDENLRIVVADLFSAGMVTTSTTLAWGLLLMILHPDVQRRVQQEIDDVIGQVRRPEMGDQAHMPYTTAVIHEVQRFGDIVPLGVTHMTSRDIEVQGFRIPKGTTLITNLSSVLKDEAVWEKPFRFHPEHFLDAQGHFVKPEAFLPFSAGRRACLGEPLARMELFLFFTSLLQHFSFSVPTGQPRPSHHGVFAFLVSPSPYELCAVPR

[10] = Oral bioavailability in CD rat at 3 mg/kg; type: ADME, organism-based; details: in vivo
Procedure, shortened: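 For single-dose PK, compound was given intravenously and by oral gavage as a solution in EPW (5% ethanol/45% PEG400/water + 1:2 HCl m/m). Doses were 10 mg/kg in female athymic nude mice and 3 mg/kg in female CD rats and male beagle dogs.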

[11] = Half life in athymic nude mouse at 10 mg/kg, iv; type: ADME, organism-based; design: dose 10 mg/kg, route intravenous; details: in vivo; procedure, shortened: as §3
[12] = test system: Mus musculus; experiment: Inhibition of mTORC2-mediated phosphorylation of AKT at serine 473 in human PC3 cells xenografted into athymic nude mouse at 100 mg/kg, po after 1 hr by Western blotting analysis relative to control; type: functional; details: PC-3, 1 h
Procedure, shortened: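 PC-3 cells (3 × 10^6, in ice-cold HBSS) were implanted subcutaneously in the hindflank of 5–8 week old male nude mice. At 200–500 mg tumour size, mice received a single oral dose. Tumours were collected at set times after dosing, homogenised and pooled per group (n=5). pAKT S473 was measured by Western blot and normalised to α-tubulin.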

[13] = Plasma protein binding in rat at 5 uM; type: ADME, cell-free; details: read-out: PPB (converted)
[14] = target: ALK tyrosine kinase receptor (Homo sapiens, UniProt Q9UM73); experiment: Inhibition of ALK (unknown origin)
Chain of ALK tyrosine kinase receptor (Q9UM73 whole entry): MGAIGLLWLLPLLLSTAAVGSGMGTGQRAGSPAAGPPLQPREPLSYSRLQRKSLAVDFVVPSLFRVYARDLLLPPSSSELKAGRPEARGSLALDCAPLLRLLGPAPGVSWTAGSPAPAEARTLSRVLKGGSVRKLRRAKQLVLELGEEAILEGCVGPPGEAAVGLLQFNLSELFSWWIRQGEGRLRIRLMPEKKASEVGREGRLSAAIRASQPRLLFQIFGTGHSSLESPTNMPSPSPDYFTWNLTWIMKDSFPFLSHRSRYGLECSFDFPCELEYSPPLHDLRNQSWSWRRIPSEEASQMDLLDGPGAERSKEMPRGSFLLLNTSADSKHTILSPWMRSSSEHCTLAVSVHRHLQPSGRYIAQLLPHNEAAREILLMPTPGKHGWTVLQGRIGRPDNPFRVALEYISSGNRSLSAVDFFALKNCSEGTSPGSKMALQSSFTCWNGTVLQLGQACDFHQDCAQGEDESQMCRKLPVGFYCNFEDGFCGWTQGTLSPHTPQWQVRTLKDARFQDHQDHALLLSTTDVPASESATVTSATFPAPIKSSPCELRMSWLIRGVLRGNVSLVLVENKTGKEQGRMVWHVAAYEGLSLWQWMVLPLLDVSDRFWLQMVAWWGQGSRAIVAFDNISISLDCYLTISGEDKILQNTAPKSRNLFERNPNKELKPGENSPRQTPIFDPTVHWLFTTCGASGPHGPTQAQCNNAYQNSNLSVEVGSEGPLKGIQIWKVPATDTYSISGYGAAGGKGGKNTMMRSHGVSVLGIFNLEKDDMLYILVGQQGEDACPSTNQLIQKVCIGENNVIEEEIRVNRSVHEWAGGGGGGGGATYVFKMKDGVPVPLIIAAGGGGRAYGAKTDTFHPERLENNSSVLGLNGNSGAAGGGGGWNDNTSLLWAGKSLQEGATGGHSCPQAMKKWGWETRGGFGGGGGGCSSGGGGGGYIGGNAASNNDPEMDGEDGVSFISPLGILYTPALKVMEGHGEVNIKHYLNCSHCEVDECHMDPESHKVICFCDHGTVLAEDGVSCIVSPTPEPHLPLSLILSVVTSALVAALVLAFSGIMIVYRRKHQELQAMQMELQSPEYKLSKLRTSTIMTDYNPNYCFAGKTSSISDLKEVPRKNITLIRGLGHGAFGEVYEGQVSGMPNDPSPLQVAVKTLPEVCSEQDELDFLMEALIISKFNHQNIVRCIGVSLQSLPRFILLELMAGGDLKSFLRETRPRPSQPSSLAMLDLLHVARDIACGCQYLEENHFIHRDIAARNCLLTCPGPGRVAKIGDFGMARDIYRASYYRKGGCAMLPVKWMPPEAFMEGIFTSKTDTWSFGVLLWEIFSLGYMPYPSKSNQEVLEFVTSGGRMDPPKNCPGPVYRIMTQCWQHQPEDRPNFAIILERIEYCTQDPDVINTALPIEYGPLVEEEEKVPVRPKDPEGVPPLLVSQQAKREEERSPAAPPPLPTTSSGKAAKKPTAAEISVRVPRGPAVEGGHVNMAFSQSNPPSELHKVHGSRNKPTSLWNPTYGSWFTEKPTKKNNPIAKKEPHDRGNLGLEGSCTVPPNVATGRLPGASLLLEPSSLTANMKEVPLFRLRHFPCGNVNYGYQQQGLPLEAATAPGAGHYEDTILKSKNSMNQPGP

[15] = target: Serine/threonine-protein kinase mTOR (Rattus norvegicus) (UniProt P42346); experiment: Reversible inhibition of mTOR (unknown origin) assessed as enzyme recovery measured after dilution in presence of ATP relative to untreated control; details: Homo sapiens
[16] = test system: Mus musculus; experiment: In vivo inhibition of mTORC2-mediated phosphorylation of AKT at […] in human PC3 cells xenografted into athymic nude mouse at 100 mg/kg, po after 32 hrs by Western blotting analysis relative to control; type: functional; details: PC-3, 32 h
Procedure, shortened: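 Human PC-3 cells were implanted subcutaneously into the hindflank of male nude mice aged 5−8 weeks, at 3 × 10^6 cells (passages 10−14, >95% viability) in ice-cold HBSS. At a tumor size of 200−500 mg, mice got one oral 100 mg/kg dose. Tumors were taken at 1, 4, 8, 16, 24 and 32 h. Lysates (n = 5 per group) were pooled, and phospho-AKT (T308) was read by Western blot, normalized to α-tubulin.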

[17] = Plasma concentration in athymic mouse plasma xenografted with human PC3 cells at 100 mg/kg, po after 16 hrs; type: ADME, organism-based, PC-3; design: dose 100 mg/kg, route oral
[18] = test system: Mus musculus; experiment: In vivo inhibition of mTORC2-mediated phosphorylation of AKT at […] in human MCF7 cells xenografted into athymic nude mouse at 100 mg/kg, po after 24 hrs by Western blotting analysis relative to control; type: functional; details: MCF7, 24 h; procedure, shortened: as §2
[19] = target: Ribosomal protein S6 kinase beta-1 (Homo sapiens, UniProt P23443); experiment: Inhibition of p70S6K (unknown origin)
Chain of Ribosomal protein S6 kinase beta-1 (P23443 whole entry): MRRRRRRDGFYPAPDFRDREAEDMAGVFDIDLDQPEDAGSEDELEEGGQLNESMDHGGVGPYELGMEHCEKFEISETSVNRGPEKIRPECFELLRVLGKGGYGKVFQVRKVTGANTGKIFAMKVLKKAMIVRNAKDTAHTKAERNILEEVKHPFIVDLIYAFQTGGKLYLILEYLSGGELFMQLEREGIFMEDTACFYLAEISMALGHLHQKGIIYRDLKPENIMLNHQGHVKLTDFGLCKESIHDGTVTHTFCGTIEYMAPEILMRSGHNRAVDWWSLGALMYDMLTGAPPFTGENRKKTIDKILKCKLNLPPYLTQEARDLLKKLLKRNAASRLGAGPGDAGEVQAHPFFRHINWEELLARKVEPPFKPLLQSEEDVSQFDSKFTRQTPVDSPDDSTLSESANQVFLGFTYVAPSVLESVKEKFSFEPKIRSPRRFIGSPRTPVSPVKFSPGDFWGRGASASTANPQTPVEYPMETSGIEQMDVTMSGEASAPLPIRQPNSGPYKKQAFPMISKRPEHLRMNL

[20] = Cmax in athymic nude mouse at 10 mg/kg, po; type: ADME, organism-based; design: dose 10 mg/kg, route oral; details: in vivo; procedure, shortened: as §3

- INH [1]: > 20 µM
- AUC(0-inf) [7]: 0.7 µM·h
- concentration at 8 h [8]: 26.7 µM
- INH [9]: > 20 µM
- bioavailability [10]: 25.6%
- half-life [11]: 81 min
- fraction unbound at 5 µM [13]: 0.15
- IC50 [14]: > 3.5 µM
- inhibition [15]: inactive
- concentration at 16 h [17]: 6.17 µM
- IC50 [19]: > 3.5 µM
- Cmax [20]: 1300 nM
SMILES: Cc1c(C(=O)N2CCOc3ccc(-c4ccc(N)nc4)cc3C2)ccc(S(C)(=O)=O)c1F
- inhibition in vivo at 100 mg/kg [2]: 83%
- inhibition in vivo at 100 mg/kg [3]: 8%
- inhibition in vivo at 100 mg/kg [4]: 85%
- inhibition in vivo at 100 mg/kg [5]: 93%
- Activity [6]: 2.8%
- inhibition in vivo at 100 mg/kg [12]: 88%
- inhibition in vivo at 100 mg/kg [16]: -3%
- inhibition in vivo at 100 mg/kg [18]: -39%
